Source: ChEMBL document CHEMBL3124924, “Bifunctional ethyl 2-amino-4-methylthiazole-5-carboxylate derivatives: synthesis and in vitro biological evaluation as antimicrobial and anticancer agents” (2014)
In brackets after ≈: the same amount, converted by molar mass. Activity calls are given as the source filed them. The calls are words filed in the database; no cut-off is given here.

Key:
Candida albicans = assay: Antifungal activity against Candida albicans ATCC 10231 assessed as growth inhibition at 1 mg/mL after 48 hrs by agar-cup diffusion method; type: functional; conditions: ATCC 10231, 48 h, read-out: DIZ
Method in brief: (§1)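 Agar-cup diffusion: 1 mL of 6 h broth culture seeded per 100 mL molten sterile agar at 45 °C and poured into plates. 8 mm cups cut, each filled with 0.1 mL of 1 mg/mL test solution. Incubated 37 °C for 24 h, 48 h for C. albicans. DMSO control per organism. Inhibition zone diameter in mm, mean of three measurements.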

Escherichia coli [1] = assay: Antibacterial activity against Escherichia coli ATCC 25922 assessed as growth inhibition at 1 mg/mL after 24 hrs by agar-cup diffusion method; type: functional; conditions: ATCC 25922, 24 h, read-out: DIZ; method in brief: as §1
Bacillus spizizenii [2] = assay: Antibacterial activity against Bacillus subtilis ATCC 6633 assessed as growth inhibition at 1 mg/mL after 24 hrs by agar-cup diffusion method; type: functional; conditions: ATCC 6633, 24 h, read-out: DIZ; method in brief: as §1
SNB-75 = assay: Cytotoxicity against human SNB75 cells assessed as growth inhibition at 10 uM after 48 hrs by SRB assay; type: functional; conditions: SNB-75, 48 h, read-out: GI
Method in brief: (§2)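 NCI-60 one-dose primary screen run by the NCI Drug Evaluation Branch across the full 60-line panel. Single high-dose treatment with 48 h continuous drug exposure. Cell growth estimated by sulforhodamine B protein staining. Results given as percent growth of treated cells and expressed as percentage growth inhibition.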

SF-268 = assay: Cytotoxicity against human SF268 cells assessed as growth inhibition at 10 uM after 48 hrs by SRB assay; type: functional; conditions: SF-268, 48 h, read-out: GI; method in brief: as §2
UACC-62 = assay: Cytotoxicity against human UACC62 cells assessed as growth inhibition at 10 uM after 48 hrs by SRB assay; type: functional; conditions: UACC-62, 48 h, read-out: GI; method in brief: as §2
SK-MEL-2 = assay: Cytotoxicity against human SK-MEL-2 cells assessed as growth inhibition at 10 uM after 48 hrs by SRB assay; type: functional; conditions: SK-MEL-2, 48 h, read-out: GI; method in brief: as §2
LOX IMVI = assay: Cytotoxicity against human LOXIMVI cells assessed as growth inhibition at 10 uM after 48 hrs by SRB assay; type: functional; conditions: read-out: GI; method in brief: as §2
[3] = Cytotoxicity against human UO31 cells assessed as growth inhibition at 10 uM after 48 hrs by SRB assay; type: functional; conditions: UO-31, 48 h, read-out: GI; method in brief: as §2
A498 = assay: Cytotoxicity against human A498 cells assessed as growth inhibition at 10 uM after 48 hrs by SRB assay; type: functional; conditions: A498, 48 h, read-out: GI; method in brief: as §2
SR = assay: Cytotoxicity against human SR cells assessed as growth inhibition at 10 uM after 48 hrs by SRB assay; type: functional; conditions: read-out: GI; method in brief: as §2
RPMI-8226 = assay: Cytotoxicity against human RPMI8226 cells assessed as growth inhibition at 10 uM after 48 hrs by SRB assay; type: functional; conditions: RPMI-8226, 48 h, read-out: GI; method in brief: as §2
MOLT-4 = assay: Cytotoxicity against human MOLT4 cells assessed as growth inhibition at 10 uM after 48 hrs by SRB assay; type: functional; conditions: MOLT-4, 48 h, read-out: GI; method in brief: as §2
K562 = assay: Cytotoxicity against human K562 cells assessed as growth inhibition at 10 uM after 48 hrs by SRB assay; type: functional; conditions: K562, 48 h, read-out: GI; method in brief: as §2
CCRF-CEM = assay: Cytotoxicity against human CCRF-CEM cells assessed as growth inhibition at 10 uM after 48 hrs by SRB assay; type: functional; conditions: read-out: GI; method in brief: as §2
IGROV-1 = assay: Cytotoxicity against human IGROV1 cells assessed as growth inhibition at 10 uM after 48 hrs by SRB assay; type: functional; conditions: IGROV-1, 48 h, read-out: GI; method in brief: as §2
MDA-MB-468 = assay: Cytotoxicity against human MDA-MB-468 cells assessed as growth inhibition at 10 uM after 48 hrs by SRB assay; type: functional; conditions: MDA-MB-468, 48 h, read-out: GI; method in brief: as §2
[4] = Cytotoxicity against human Hs578T cells assessed as growth inhibition at 10 uM after 48 hrs by SRB assay; type: functional; conditions: Hs-578T, read-out: GI; method in brief: as §2
HT-29 = assay: Cytotoxicity against human HT-29 cells assessed as growth inhibition at 10 uM after 48 hrs by SRB assay; type: functional; conditions: HT-29, 48 h, read-out: GI; method in brief: as §2
HCT-15 = assay: Cytotoxicity against human HCT15 cells assessed as growth inhibition at 10 uM after 48 hrs by SRB assay; type: functional; conditions: HCT-15, 48 h, read-out: GI; method in brief: as §2
HCT-116 = assay: Cytotoxicity against human HCT116 cells assessed as growth inhibition at 10 uM after 48 hrs by SRB assay; type: functional; conditions: HCT-116, 48 h, read-out: GI; method in brief: as §2
HCC 2998 = assay: Cytotoxicity against human HCC2998 cells assessed as growth inhibition at 10 uM after 48 hrs by SRB assay; type: functional; conditions: HCC 2998, 48 h, read-out: GI; method in brief: as §2
NCI-H226 = assay: Cytotoxicity against human NCI-H226 cells assessed as growth inhibition at 10 uM after 48 hrs by SRB assay; type: functional; conditions: NCI-H226, 48 h, read-out: GI; method in brief: as §2
Aspergillus niger = assay: Antifungal activity against Aspergillus niger assessed as growth inhibition at 1 mg/mL after 24 hrs by agar-cup diffusion method; type: functional, organism-based; method in brief: as §1
Pseudomonas aeruginosa [5] = assay: Bactericidal activity against Pseudomonas aeruginosa ATCC 27853 after 18 hrs; type: functional; conditions: ATCC 27853, 18 h
Method in brief: (§3)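 Continuation of the broth-dilution MIC test. A loopful from each tube without visible growth spread on a quarter of a Mueller-Hinton agar plate and incubated 18 h. Lowest concentration giving no growth on subculture taken as the MBC.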

Pseudomonas aeruginosa [6] = assay: Antibacterial activity against Pseudomonas aeruginosa ATCC 27853 assessed as growth inhibition after 48 hrs by two-fold serial dilution assay; type: functional; conditions: ATCC 27853, 48 h
Method in brief: (§4)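 Twofold serial broth dilution run on compounds giving inhibition zones of 13 mm or more. Organisms pre-grown in suitable broth at 37 °C, 24 h for bacteria and 48 h for fungi. Dilution series 200, 100, 50, 25, 12.5, 6.25. Each 5 mL tube inoculated with 0.1 mL and incubated 37 °C for 48 h. Tubes scored for presence or absence of growth.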

Escherichia coli [7] = assay: Bactericidal activity against Escherichia coli ATCC 25922 after 18 hrs; type: functional; conditions: ATCC 25922, 18 h; method in brief: as §3
Escherichia coli [8] = assay: Antibacterial activity against Escherichia coli ATCC 25922 assessed as growth inhibition after 48 hrs by two-fold serial dilution assay; type: functional; conditions: ATCC 25922, 48 h; method in brief: as §4
Bacillus spizizenii [9] = assay: Bactericidal activity against Bacillus subtilis ATCC 6633 after 18 hrs; type: functional; conditions: ATCC 6633, 18 h; method in brief: as §3
Bacillus spizizenii [10] = assay: Antibacterial activity against Bacillus subtilis ATCC 6633 assessed as growth inhibition after 48 hrs by two-fold serial dilution assay; type: functional; conditions: ATCC 6633, 48 h; method in brief: as §4
Staphylococcus aureus [11] = assay: Antibacterial activity against Staphylococcus aureus ATCC 6538 assessed as growth inhibition after 48 hrs by two-fold serial dilution assay; type: functional; conditions: ATCC 6538, 48 h; method in brief: as §4
Staphylococcus aureus [12] = assay: Antibacterial activity against Staphylococcus aureus ATCC 6538 assessed as growth inhibition at 1 mg/mL after 24 hrs by agar-cup diffusion method; type: functional; conditions: ATCC 6538, 24 h, read-out: DIZ; method in brief: as §1

Compound | zone of inhibition at 1000 µg/mL (Candida albicans) | zone of inhibition at 1000 µg/mL (Escherichia coli [1]) | zone of inhibition at 1000 µg/mL (Bacillus spizizenii [2]) | inhibition of growth at 10 µM (SNB-75) | inhibition of growth at 10 µM (SF-268) | inhibition of growth at 10 µM (UACC-62) | inhibition of growth at 10 µM (SK-MEL-2) | inhibition of growth at 10 µM (LOX IMVI) | inhibition of growth at 10 µM [3] | inhibition of growth at 10 µM (A498) | inhibition of growth at 10 µM (SR) | inhibition of growth at 10 µM (RPMI-8226) | inhibition of growth at 10 µM (MOLT-4) | inhibition of growth at 10 µM (K562) | inhibition of growth at 10 µM (CCRF-CEM) | inhibition of growth at 10 µM (IGROV-1) | inhibition of growth at 10 µM (MDA-MB-468) | inhibition of growth at 10 µM [4] | inhibition of growth at 10 µM (HT-29) | inhibition of growth at 10 µM (HCT-15) | other results
Cc1nc(NC(=S)Nc2ccc(F)cc2)sc1C(=O)NN | > 13 mm | > 13 mm | > 13 mm | 7.19% | < 10% | 10.8% | 30% | 6.73% | 11% | < 10% | < 10% | < 10% | < 10% | < 10% | < 10% | 6.51% | 5.5% | 2.23% | < 10% | < 10% | inhibition of growth at 10 µM (HCT-116): 7.87%; inhibition of growth at 10 µM (HCC 2998): 10.5%; inhibition of growth at 10 µM (NCI-H226): 5.35%; growth inhibition (GI) (Aspergillus niger): inactive; MBC (Pseudomonas aeruginosa [5]): 50 µg/mL (≈ 154 µM); MIC (Pseudomonas aeruginosa [6]): 50 µg/mL (≈ 154 µM); MBC (Escherichia coli [7]): 12.5 µg/mL (≈ 38.4 µM); MIC (Escherichia coli [8]): 12.5 µg/mL (≈ 38.4 µM); MBC (Bacillus spizizenii [9]): 12.5 µg/mL (≈ 38.4 µM); MIC (Bacillus spizizenii [10]): 12.5 µg/mL (≈ 38.4 µM); MIC (Staphylococcus aureus [11]): 6.25 µg/mL (≈ 19.2 µM); zone of inhibition at 1000 µg/mL (Staphylococcus aureus [12]): > 13 mm
Cc1nc(NC(=O)NC2CCCCC2)sc1C(=O)NN | > 13 mm | > 13 mm | > 13 mm | < 10% | < 10% | 10.2% | 29.3% | 7.54% | 16% | < 10% | < 10% | < 10% | < 10% | < 10% | < 10% | 28% | 3.73% | < 10% | 5.51% | 9.55% | inhibition of growth at 10 µM (HCT-116): 16.3%; inhibition of growth at 10 µM (HCC 2998): < 10%; inhibition of growth at 10 µM (NCI-H226): < 10%; growth inhibition (GI) (Aspergillus niger): inactive; MBC (Pseudomonas aeruginosa [5]): 200 µg/mL (≈ 673 µM); MIC (Pseudomonas aeruginosa [6]): 100 µg/mL (≈ 336 µM); MBC (Escherichia coli [7]): 100 µg/mL (≈ 336 µM); MIC (Escherichia coli [8]): 50 µg/mL (≈ 168 µM); MBC (Bacillus spizizenii [9]): 100 µg/mL (≈ 336 µM); MIC (Bacillus spizizenii [10]): 100 µg/mL (≈ 336 µM); MIC (Staphylococcus aureus [11]): 25 µg/mL (≈ 84.1 µM); zone of inhibition at 1000 µg/mL (Staphylococcus aureus [12]): > 13 mm
